Results published in ChEMBL document CHEMBL4477235, “Evolution of a Novel, Orally Bioavailable Series of PI3Kδ Inhibitors from an Inhaled Lead for the Treatment of Respiratory Disease” (J Med Chem, 2016).

Experiments:
[1] = Clearance in human liver microsomes at 0.5 uM measured up to 30 mins by LC-MS/MS analysis; format: ADME, Microsome; details: 0.5 h
[2] = biological target: Phosphatidylinositol 4-kinase beta (Homo sapiens, UniProt Q9UBF8); assay: Inhibition of PIK4B (unknown origin)
Aurora kinase B = Aurora kinase B (Homo sapiens, UniProt Q96GD4); assay: Inhibition of Aurora B (unknown origin)
[3] = Fraction unbound in Brown Norway rat acute OVA model of TH2-driven lung inflammation at 3 mg/kg, po pretreated for 30 mins followed by OVA challenge measured 1 hr post dose by HPLC analysis; format: ADME, organism-based; details: in vivo
How it was run: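 Unbound concentration at 1 h post-dose estimated by an internal algorithm from binding to HPLC columns coated with HSA and α-glycoprotein.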

Homo sapiens = species: Homo sapiens; assay: Selectivity ratio of IC50 for PI3Kbeta (unknown origin) to IC50 for PI3Kdelta (unknown origin)
How it was run: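 Ratio of each isoform's HTRF IC50 to the PI3Kδ HTRF IC50. Enzymes were preincubated 15 min with 4-fold compound dilutions in HEPES pH 7.0, MgCl2, DTT buffer. […] PIP2 was 5 µM for δ and 8 µM for α/β/γ. 60 min reaction, then EDTA quench with GRP-1 PH domain/APC/Eu detection. Four-parameter fit.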

[4] = biological target: T1, Phosphatidylinositol 4,5-bisphosphate 3-kinase catalytic subunit delta isoform (Homo sapiens, UniProt O00329)
T1 sequence (O00329 whole entry): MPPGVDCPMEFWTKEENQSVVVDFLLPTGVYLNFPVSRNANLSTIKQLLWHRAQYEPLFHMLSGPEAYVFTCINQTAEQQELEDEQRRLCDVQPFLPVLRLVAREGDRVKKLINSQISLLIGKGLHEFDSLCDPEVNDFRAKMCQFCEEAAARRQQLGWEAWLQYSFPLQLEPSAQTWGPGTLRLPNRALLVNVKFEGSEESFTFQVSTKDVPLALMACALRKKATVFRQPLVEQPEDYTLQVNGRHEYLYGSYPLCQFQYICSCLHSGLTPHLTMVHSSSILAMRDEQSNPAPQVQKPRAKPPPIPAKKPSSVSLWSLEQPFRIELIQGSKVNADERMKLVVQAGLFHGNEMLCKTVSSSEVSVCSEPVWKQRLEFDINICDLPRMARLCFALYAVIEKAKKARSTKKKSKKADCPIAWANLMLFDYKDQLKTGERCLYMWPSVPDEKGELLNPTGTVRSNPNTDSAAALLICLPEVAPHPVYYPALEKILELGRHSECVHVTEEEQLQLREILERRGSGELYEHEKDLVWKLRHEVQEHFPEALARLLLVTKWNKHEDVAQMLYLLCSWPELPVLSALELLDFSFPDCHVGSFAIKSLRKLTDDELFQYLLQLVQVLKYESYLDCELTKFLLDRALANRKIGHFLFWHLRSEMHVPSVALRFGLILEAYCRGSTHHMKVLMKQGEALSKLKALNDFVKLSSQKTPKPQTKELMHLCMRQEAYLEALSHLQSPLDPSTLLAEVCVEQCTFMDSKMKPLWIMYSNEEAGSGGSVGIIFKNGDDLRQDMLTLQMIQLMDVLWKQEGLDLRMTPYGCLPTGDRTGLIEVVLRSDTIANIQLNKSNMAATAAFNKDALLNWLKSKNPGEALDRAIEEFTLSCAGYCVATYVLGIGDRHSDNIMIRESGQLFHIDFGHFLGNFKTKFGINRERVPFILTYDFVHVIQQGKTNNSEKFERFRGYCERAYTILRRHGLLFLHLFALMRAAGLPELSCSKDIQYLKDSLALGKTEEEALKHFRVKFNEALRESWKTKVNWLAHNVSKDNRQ

[5] = biological target: Tyrosine-protein kinase BTK (Homo sapiens, UniProt Q06187); assay: Inhibition of BTK (unknown origin)
[6] = Inhibition of DAGK (unknown origin); design: species or system Homo sapiens
Sphingosine kinase 1 = Sphingosine kinase 1 (Homo sapiens, UniProt Q9NYA1); assay: Inhibition of SPHK1 (unknown origin)
Chain of Sphingosine kinase 1 (Q9NYA1 whole entry): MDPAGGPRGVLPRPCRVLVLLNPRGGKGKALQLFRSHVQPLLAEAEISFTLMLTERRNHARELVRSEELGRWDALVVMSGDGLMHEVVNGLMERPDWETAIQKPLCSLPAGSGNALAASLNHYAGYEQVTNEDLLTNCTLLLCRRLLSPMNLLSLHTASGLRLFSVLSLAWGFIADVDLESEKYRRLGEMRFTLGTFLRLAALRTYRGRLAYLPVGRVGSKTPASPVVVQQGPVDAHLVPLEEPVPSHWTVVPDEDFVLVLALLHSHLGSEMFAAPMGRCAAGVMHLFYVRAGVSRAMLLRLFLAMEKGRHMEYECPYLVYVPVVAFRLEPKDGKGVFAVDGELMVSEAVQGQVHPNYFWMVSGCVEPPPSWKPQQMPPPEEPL

Chain of Tyrosine-protein kinase BTK (Q06187 whole entry): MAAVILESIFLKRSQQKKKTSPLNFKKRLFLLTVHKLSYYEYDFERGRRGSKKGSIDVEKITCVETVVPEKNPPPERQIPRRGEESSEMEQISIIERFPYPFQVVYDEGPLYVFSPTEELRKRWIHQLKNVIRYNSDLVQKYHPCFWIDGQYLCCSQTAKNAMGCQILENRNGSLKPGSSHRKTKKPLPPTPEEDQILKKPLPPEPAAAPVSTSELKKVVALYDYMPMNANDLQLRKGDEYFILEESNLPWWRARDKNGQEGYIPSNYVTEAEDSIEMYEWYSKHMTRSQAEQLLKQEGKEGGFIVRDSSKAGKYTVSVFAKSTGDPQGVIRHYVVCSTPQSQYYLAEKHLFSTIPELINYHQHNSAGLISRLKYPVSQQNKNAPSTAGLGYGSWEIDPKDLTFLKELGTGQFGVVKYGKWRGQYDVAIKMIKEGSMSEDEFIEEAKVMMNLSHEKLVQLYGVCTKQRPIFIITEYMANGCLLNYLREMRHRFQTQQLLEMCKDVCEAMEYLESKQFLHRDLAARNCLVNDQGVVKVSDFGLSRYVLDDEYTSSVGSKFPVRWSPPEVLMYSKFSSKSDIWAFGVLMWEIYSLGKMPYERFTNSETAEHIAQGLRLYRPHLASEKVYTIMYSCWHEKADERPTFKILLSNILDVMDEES
Chain of Aurora kinase B (Q96GD4 whole entry): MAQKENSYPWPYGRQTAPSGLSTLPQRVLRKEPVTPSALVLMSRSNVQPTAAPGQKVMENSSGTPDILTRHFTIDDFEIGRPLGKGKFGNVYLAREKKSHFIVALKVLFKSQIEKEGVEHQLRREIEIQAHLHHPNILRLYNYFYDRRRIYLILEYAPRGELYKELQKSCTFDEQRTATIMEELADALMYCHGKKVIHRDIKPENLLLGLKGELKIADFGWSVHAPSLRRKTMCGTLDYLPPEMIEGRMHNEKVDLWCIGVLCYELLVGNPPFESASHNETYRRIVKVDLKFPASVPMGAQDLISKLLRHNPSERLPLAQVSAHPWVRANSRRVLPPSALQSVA
Chain of Phosphatidylinositol 4-kinase beta (Q9UBF8 whole entry): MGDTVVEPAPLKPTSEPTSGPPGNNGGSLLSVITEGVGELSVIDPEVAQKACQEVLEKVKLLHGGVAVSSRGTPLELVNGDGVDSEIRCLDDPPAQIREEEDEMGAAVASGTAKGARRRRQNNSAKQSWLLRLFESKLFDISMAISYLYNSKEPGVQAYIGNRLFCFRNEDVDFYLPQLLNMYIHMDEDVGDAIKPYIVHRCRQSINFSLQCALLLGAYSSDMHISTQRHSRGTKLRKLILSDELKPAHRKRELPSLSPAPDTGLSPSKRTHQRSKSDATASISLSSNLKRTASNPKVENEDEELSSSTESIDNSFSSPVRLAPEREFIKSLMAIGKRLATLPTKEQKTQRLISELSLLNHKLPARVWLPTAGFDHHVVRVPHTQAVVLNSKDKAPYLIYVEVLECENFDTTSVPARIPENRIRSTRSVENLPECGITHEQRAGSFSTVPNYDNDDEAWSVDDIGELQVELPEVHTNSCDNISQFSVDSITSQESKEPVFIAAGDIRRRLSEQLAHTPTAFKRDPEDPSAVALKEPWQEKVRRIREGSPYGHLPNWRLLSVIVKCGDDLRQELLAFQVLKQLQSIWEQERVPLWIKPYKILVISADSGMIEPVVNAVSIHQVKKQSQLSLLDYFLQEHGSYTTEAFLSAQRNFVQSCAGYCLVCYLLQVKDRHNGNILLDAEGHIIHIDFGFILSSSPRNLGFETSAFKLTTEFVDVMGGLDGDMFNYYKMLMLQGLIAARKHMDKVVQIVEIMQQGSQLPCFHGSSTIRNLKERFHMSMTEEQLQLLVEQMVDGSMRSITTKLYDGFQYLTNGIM

Structure (SMILES): COc1ncc(-c2cc3c(c(NC(=O)CN4CCOCC4)c2)COC3)cc1NS(C)(=O)=O
- CLH [1]: < 0.5 mL/min/g
- IC50 [2]: > 10 µM
- IC50 (Aurora kinase B): > 10 µM
- Drug uptake(free) [3]: 0.032 µM
- Ratio IC50 (Homo sapiens): 63
- IC50 [4]: 0.158 µM
- IC50 [5]: > 10 µM
- pIC50 [6]: < 5
- IC50 (Sphingosine kinase 1): > 10 µM
